Data as given in ChEMBL document CHEMBL1153860, “Design, synthesis and structure-activity relationships of antiproliferative 1,3-disubstituted urea derivatives” (Eur J Med Chem, 2009).

How the values were obtained:
KB = experiment: Antiproliferative activity against human KB cells after 48 hrs by MTT assay; format: functional, cell-based
Outline: (§1)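 Cells seeded at 7 × 10³/well and grown for 24 h. Exponentially growing cells were then exposed for 48 h to final concentrations of 0.1–100. MTT was added for 4 h, followed by 10% SDS in 0.01 N HCl at 37 °C for 18 h, and absorbance was read at 570 nm. Survival was expressed as % of untreated cells. IC50 was taken from six-well replicates in at least two independent experiments.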

[1] = Antiproliferative activity against human L02 cells after 48 hrs by MTT assay; format: cell-based; settings: L02, 48 h; outline: as §1

Structure (SMILES) | IC50 (KB) | IC50 [1]
CCOC(=O)N1CCC(N(Cc2ccc(O)cc2)C(=O)N(C)C)CC1 | 48.6 µM | 
CN(C)C(=O)N(Cc1ccco1)Cc1cc(Br)ccc1O | 32.8 µM | 
CCOC(=O)N1CCC(N(Cc2cc([N+](=O)[O-])ccc2O)C(=O)N(C)C)CC1 | 24.2 µM | 
CN(C)C(=O)N(Cc1ccc([N+](=O)[O-])cc1)Cc1ccco1 | 17.5 µM | 
CCOC(=O)N1CCC(N(Cc2ccc([N+](=O)[O-])cc2)C(=O)N(C)C)CC1 | 16.4 µM | 
CN(C)C(=O)N(Cc1ccco1)Cc1cc(Cl)ccc1O | 49.5 µM | 
CCOC(=O)N1CCC(N(Cc2cccc([N+](=O)[O-])c2)C(=O)N(C)C)CC1 | 15.6 µM | 
CN(C)C(=O)N(Cc1ccc(O)cc1)Cc1ccco1 | 52.1 µM | 
CN(C)C(=O)N(Cc1ccco1)Cc1cc([N+](=O)[O-])ccc1O | 20.8 µM | 
CCOC(=O)N1CCC(N(Cc2cc(Cl)ccc2O)C(=O)N(C)C)CC1 | 25.7 µM | 
CCOC(=O)N1CCC(N(Cc2cc(Br)ccc2O)C(=O)N(C)C)CC1 | 24.6 µM | 
COc1cc([C@@H]2c3cc4c(cc3[C@@H](O[C@@H]3O[C@@H]5CO[C@@H](C)O[C@H]5[C@H](O)[C@H]3O)[C@H]3COC(=O)[C@H]23)OCO4)cc(OC)c1O [ETOPOSIDE] | 0.42 µM | 13 µM

More lines, main results first:

IC50 (KB) | Structure (SMILES) | IC50 [1]
9 µM | CN(C)C(=O)N(CCCN1CCOCC1)Cc1cc(Br)ccc1O | 86 µM
0.09 µM | CN(C)C(=O)N(CCN1CCOCC1)Cc1cccc([N+](=O)[O-])c1 | 155 µM
4.25 µM | CN(C)C(=O)N(CCN1CCOCC1)Cc1ccc(O)cc1 | 81 µM
1.75 µM | CN(C)C(=O)N(CCCN1CCOCC1)Cc1cc(Cl)ccc1O | 81 µM
3.3 µM | CN(C)C(=O)N(CCCN1CCOCC1)Cc1cc([N+](=O)[O-])ccc1O | 125 µM
0.17 µM | CN(C)C(=O)N(CCCN1CCOCC1)Cc1cccc([N+](=O)[O-])c1 | 134 µM
0.75 µM | CN(C)C(=O)N(CCN1CCOCC1)Cc1ccc([N+](=O)[O-])cc1 | 65 µM
2.24 µM | CN(C)C(=O)N(CCN1CCOCC1)Cc1cc(Cl)ccc1O | 82 µM
7.3 µM | CN(C)C(=O)N(CCN1CCOCC1)Cc1cc(Br)ccc1O | 21 µM
23.8 µM | CN(C)C(=O)N(Cc1cccc([N+](=O)[O-])c1)Cc1ccco1 | 
2.88 µM | CN(C)C(=O)N(CCCN1CCOCC1)Cc1ccc(O)cc1 | 109 µM
4.8 µM | CN(C)C(=O)N(CCN1CCOCC1)Cc1cc([N+](=O)[O-])ccc1O | 26 µM
0.52 µM | CN(C)C(=O)N(CCCN1CCOCC1)Cc1ccc([N+](=O)[O-])cc1 | 85 µM
